Results reported in ChEMBL document CHEMBL3046654, “Penoxsulam--structure-activity relationships of triazolopyrimidine sulfonamides” (Bioorg Med Chem, 2009).

Columns and labels:
Sorghum halepense = experiment: Post-emergence herbicidal activity against Sorghum halepense (Johnson grass) compound treated as foliar application measured after 2 weeks; format: functional
How it was run: (§1)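 Greenhouse post-emergence foliar screen in 64 cm² pots. Seed treatments were used on some species to aid germination. Plants were grown 7–21 days at 23–29 °C day/22–28 °C night under a 15 h photoperiod. Sprayed at 2–12 cm height and the 1–4 true leaf stage.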

Ipomoea = experiment: Post-emergence herbicidal activity against Ipomoea spp. compound treated as foliar application measured after 2 weeks; format: functional; how it was run: as §1
Ipomoea hederacea = experiment: Post-emergence herbicidal activity against Ipomoea hederacea (ivy-leaved morning glory) compound treated as foliar application measured after 2 weeks; format: functional; how it was run: as §1
Fallopia convolvulus = experiment: Post-emergence herbicidal activity against Fallopia convolvulus compound treated as foliar application measured after 2 weeks; format: functional; how it was run: as §1
Oryza sativa = experiment: Phytotoxicity against Oryza sativa (rice); format: organism-based; details: in vivo
Helianthus = experiment: Post-emergence herbicidal activity against Helianthus spp. compound treated as foliar application measured after 2 weeks; format: functional; how it was run: as §1
Xanthium strumarium = experiment: Post-emergence herbicidal activity against Xanthium strumarium (cocklebur) compound treated as foliar application measured after 2 weeks; format: functional; how it was run: as §1
Amaranthus retroflexus = experiment: Post-emergence herbicidal activity against Amaranthus retroflexus compound treated as foliar application measured after 2 weeks; format: functional; how it was run: as §1
Setaria faberi = experiment: Post-emergence herbicidal activity against Setaria faberi (Giant Foxtail) compound treated as foliar application measured after 2 weeks; format: functional; how it was run: as §1
Alopecurus = experiment: Post-emergence herbicidal activity against Alopecurus spp. compound treated as foliar application measured after 2 weeks; format: functional; how it was run: as §1
Chenopodium album = experiment: Post-emergence herbicidal activity against Chenopodium album compound treated as foliar application measured after 2 weeks; format: functional; how it was run: as §1
Avena fatua = experiment: Post-emergence herbicidal activity against Avena fatua compound treated as foliar application measured after 2 weeks; format: functional; how it was run: as §1
Stellaria media = experiment: Post-emergence herbicidal activity against Stellaria media compound treated as foliar application measured after 2 weeks; format: functional; how it was run: as §1
Echinochloa crus-galli = experiment: Post-emergence herbicidal activity against Echinochloa crus-galli (barnyard grass) compound treated as foliar application measured after 2 weeks; format: functional; how it was run: as §1
Digitaria sanguinalis = experiment: Post-emergence herbicidal activity against Digitaria sanguinalis (hairy crabgrass) compound treated as foliar application measured after 2 weeks; format: functional; how it was run: as §1
Datura stramonium = experiment: Post-emergence herbicidal activity against Datura stramonium compound treated as foliar application measured after 2 weeks; format: functional; how it was run: as §1
Abutilon theophrasti = experiment: Post-emergence herbicidal activity against Abutilon theophrasti (velvetleaf) compound treated as foliar application measured after 2 weeks; format: functional; how it was run: as §1
Veronica hederifolia = experiment: Post-emergence herbicidal activity against Veronica hederifolia compound treated as foliar application measured after 2 weeks; format: functional; how it was run: as §1

Structure (SMILES) | GR80 (Sorghum halepense) [ppm] | GR80 (Ipomoea) [ppm] | GR80 (Ipomoea hederacea) [ppm] | GR80 (Fallopia convolvulus) [ppm] | GR20 (Oryza sativa) [ppm] | GR80 (Helianthus) [ppm] | GR80 (Xanthium strumarium) [ppm] | GR80 (Amaranthus retroflexus) [ppm] | GR80 (Setaria faberi) [ppm] | GR80 (Alopecurus) [ppm] | GR80 (Chenopodium album) [ppm] | GR80 (Avena fatua) [ppm] | GR80 (Stellaria media) [ppm] | GR80 (Echinochloa crus-galli) [ppm] | GR80 (Digitaria sanguinalis) [ppm] | GR80 (Datura stramonium) [ppm] | GR80 (Abutilon theophrasti) [ppm] | GR80 (Veronica hederifolia) [ppm]
COc1cnc(OC)n2nc(NS(=O)(=O)c3cc(Cl)cc(Cl)c3)nc12 | >1000 | 126 | 126 | 126 | 62 | 126 | 126 | 126 | >1000 | >1000 | 126 | >1000 | 126 | >1000 | >1000 | 126 | 126 | 126
COc1cccc(C(F)(F)F)c1S(=O)(=O)Nc1nc2c(OC)cnc(OC)n2n1 | 1 | <0.2 | <0.2 | <0.2 | 2 | <0.2 | <0.2 | <0.2 | 1 | 1 | <0.2 | 1 | <0.2 | 1 | 1 | <0.2 | <0.2 | <0.2
COc1ccccc1S(=O)(=O)Nc1nc2c(OC)cnc(OC)n2n1 | 1 | 1 | 1 | 1 | < 1 | 1 | 1 | 1 | 1 | 1 | 1 | 1 | 1 | 2 | 1 | 1 | 1 | 1
COc1cccc(OC)c1S(=O)(=O)Nc1nc2c(OC)cnc(OC)n2n1 | <0.1 | 0.5 | 0.5 | 0.5 | < 0.5 | 0.5 | 0.5 | 0.5 | <0.1 | <0.1 | 0.5 | <0.1 | 0.5 | <0.5 | <0.1 | 0.5 | 0.5 | 0.5
COc1cnc(OC)n2nc(NS(=O)(=O)c3ccccc3C(F)(F)F)nc12 | 435 | 13 | 13 | 13 | < 1 | 13 | 13 | 13 | 435 | 435 | 13 | 435 | 13 | 250 | 435 | 13 | 13 | 13
COc1cnc(OC)n2nc(NS(=O)(=O)c3c(OCCCF)cccc3C(F)(F)F)nc12 | 250 | 15 | 15 | 15 | > 250 | 15 | 15 | 15 | 250 | 250 | 15 | 250 | 15 | 125 | 250 | 15 | 15 | 15
